Results pooled from the literature.
Lines come from different studies, so protocols differ.
Read-out: cell growth or viability

SMILES	cell line	test	setting	quantity	value
CCNCCCn1c2c(c3cc(OC)c(OC)cc3c1=O)C(=O)c1cc3c(nc1-2)OCO3	K562	MTS	72 h	IC50	0.158 µM
C=CC(=O)c1cccnc1Nc1cc(C(F)(F)F)ccc1OCc1ccccc1	HCT-15	SRB	48 h	GI50	19.5 µM
CCC[C@H]1NC(=O)[C@H](Cc2cc(Cl)ccc2-c2cnn(C)c2)N(C)C(=O)[C@H](CC(C)C)NC(=O)[C@@H](N(C)C(=O)[C@H](CCCCN2CCOCC2)NC(=O)[C@@H](c2cccnc2)C2CCCCC2)CCCCNC1=O	NCI-H446	MTT	5 days	GI50	4.2 µM
COc1ccc(C#N)cc1-c1c[nH]c2ncc(-c3cncc(C(=O)N(C)C)c3)cc12	K562	MTT	72 h	GI50	0.33 µM
C=C(F)C(=O)N1CCN(c2nc(OC[C@@H]3CCCN3C)nc3c2CCN(c2cccc4cccc(Cl)c24)C3)C[C@@H]1CC#N	NCI-H1373	ATP luminescence	3D culture	IC50	0.00515 µM
COc1ccc(OCc2ccc([N+](=O)[O-])cc2)cc1-c1c[nH]c2ncc(-c3cncc(C(=O)N(C)C)c3)cc12	K562	MTT	72 h	GI50	0.697 µM
Cc1sc2c(c1C)C(c1ccc(Cl)cc1)=N[C@@H](CC(=O)NCCCCCCCCNC(=O)COc1cccc3c1C(=O)N(C1CCC(=O)NC1=O)C3=O)c1nnc(C)n1-2 (some centres unmarked)	K562	ATP luminescence	–	IC50	0.343 µM
COc1cc2c3c(n(CCCN4CCOCC4)c(=O)c2cc1OC)-c1nc2c(cc1C3=O)OCO2	K562	MTS	72 h	IC50	1.01 µM
CC(C)C[C@@H]1NC(=O)[C@@H](N(C)C(=O)[C@@H](NC(=O)[C@@H]2C[C@@H](F)CN2C(=O)C2(C(F)(F)F)CC(F)(F)C2)C2CC2)CCCCNC(=O)C(C)(C)NC(=O)[C@H](Cc2cc(Cl)nn2-c2ccccc2)N(C)C1=O	NCI-H446	MTT	5 days	GI50	4.4 µM
Cc1cc(C)c(CNC(=O)c2cc(Cl)c3c(c2C)O[C@@](C)([C@H]2CC[C@H](N(C)C)CC2)O3)c(=O)[nH]1	HT-1376	ATP luminescence	18 days	GI50	0.018 µM
CN(C)C(=O)c1cncc(-c2cnc3[nH]cc(-c4ccccc4C#N)c3c2)c1	K562	MTT	72 h	GI50	0.591 µM
O=C(O)c1ccccc1Nc1cccc(C(F)(F)F)c1	HCT-15	SRB	48 h	GI50	> 30 µM
COc1ccc(N)cc1-c1c[nH]c2ncc(-c3cncc(C(=O)N(C)C)c3)cc12	K562	MTT	72 h	GI50	0.175 µM
C=CC(=O)NC1CCN(c2ncc3ncnc(Nc4ccc(Oc5ccc6c(c5)ncn6C)c(C)c4)c3n2)CC1	NCI-H1373	–	–	EC50	137 µM
O=C(NO)c1ccc(CNc2nc3cccc(-c4ccc5c(c4)OCO5)n3n2)cc1	SN12C	SRB	–	GI50	0.72 µM
O=C(Nc1ccc(OC(F)(F)Cl)cc1)c1cnc(N2CC[C@@H](O)C2)c(-c2cc[nH]n2)c1	K562	MTT	72 h	GI50	0.00072 µM
C=CC(=O)c1cccnc1Nc1cccc(C(F)(F)F)c1	HCT-15	SRB	48 h	GI50	15.5 µM
